ChEMBL document CHEMBL1137240, “Conjugation of adenosine and hexa-(D-arginine) leads to a nanomolar bisubstrate-analog inhibitor of basophilic protein kinases” (J Med Chem, 2006)

Legend:
[1] = target: RAC-beta serine/threonine-protein kinase (Homo sapiens) (UniProt P31751); experiment: Percent residual activity, relative to control, of PKB beta at 1uM concentration of inhibitor in presence of 50uM ATP
In short: (§1)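 It is expressed as percent of activity in control incubations without inhibitor, as the mean of duplicate determinations. The protocol follows earlier published panel methods.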

[2] = target: Serine/threonine-protein kinase Chk1 (Homo sapiens) (UniProt O14757); experiment: Percent residual activity, relative to control, of CHK1 at 1 uM concentration of inhibitor in presence of 20 uM ATP; in short: as §1
[3] = target: Serine/threonine-protein kinase D1 (Homo sapiens) (UniProt Q15139); experiment: Percent residual activity, relative to control, of PKD1 at 1 uM concentration of inhibitor in presence of 50 uM ATP; in short: as §1
[4] = target: MAP kinase-activated protein kinase 5 (Homo sapiens) (UniProt Q8IW41); experiment: Percent residual activity, relative to control, of PRAK at 1uM concentration of inhibitor in presence of 20uM ATP; in short: as §1
[5] = target: Serine/threonine-protein kinase Nek2 (Homo sapiens) (UniProt P51955); experiment: Percent residual activity, relative to control, of NEK2a at 1 uM concentration of inhibitor in presence of 50 uM ATP; in short: as §1
Chain of Serine/threonine-protein kinase Nek2 (Homo sapiens) (P51955 whole entry): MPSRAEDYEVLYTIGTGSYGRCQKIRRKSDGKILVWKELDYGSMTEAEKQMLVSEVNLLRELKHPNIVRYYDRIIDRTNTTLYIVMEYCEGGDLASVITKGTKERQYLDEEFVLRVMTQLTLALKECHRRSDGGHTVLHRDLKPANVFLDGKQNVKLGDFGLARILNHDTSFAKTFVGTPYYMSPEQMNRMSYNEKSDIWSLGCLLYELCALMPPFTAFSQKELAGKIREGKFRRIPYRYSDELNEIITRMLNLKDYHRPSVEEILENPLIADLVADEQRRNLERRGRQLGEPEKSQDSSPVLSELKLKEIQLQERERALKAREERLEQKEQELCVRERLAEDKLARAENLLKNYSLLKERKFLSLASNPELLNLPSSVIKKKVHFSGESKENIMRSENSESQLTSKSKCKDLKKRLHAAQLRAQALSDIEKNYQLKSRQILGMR

[6] = target: Dual specificity tyrosine-phosphorylation-regulated kinase 1A (Homo sapiens) (UniProt Q13627); experiment: Percent residual activity, relative to control, of DYRK1a at 1 uM concentration of inhibitor in presence of 50 uM ATP; in short: as §1
Homo sapiens [7] = organism: Homo sapiens; experiment: Percent residual activity, relative to control, of CAMK-1 at 1 uM concentration of inhibitor in presence of 50 uM ATP; in short: as §1
[8] = target: Mitogen-activated protein kinase 14 (Homo sapiens) (UniProt Q16539); experiment: Percent residual activity, relative to control, of SAPK2a/p38 at 1 uM concentration of inhibitor in presence of 50 uM ATP; in short: as §1
[9] = target: Mitogen-activated protein kinase 13 (Homo sapiens) (UniProt O15264); experiment: Percent residual activity, relative to control, of SAPK4/p38 delta at 1 uM concentration of inhibitor in presence of 5 uM ATP; in short: as §1
Chain of Mitogen-activated protein kinase 13 (Homo sapiens) (O15264 whole entry): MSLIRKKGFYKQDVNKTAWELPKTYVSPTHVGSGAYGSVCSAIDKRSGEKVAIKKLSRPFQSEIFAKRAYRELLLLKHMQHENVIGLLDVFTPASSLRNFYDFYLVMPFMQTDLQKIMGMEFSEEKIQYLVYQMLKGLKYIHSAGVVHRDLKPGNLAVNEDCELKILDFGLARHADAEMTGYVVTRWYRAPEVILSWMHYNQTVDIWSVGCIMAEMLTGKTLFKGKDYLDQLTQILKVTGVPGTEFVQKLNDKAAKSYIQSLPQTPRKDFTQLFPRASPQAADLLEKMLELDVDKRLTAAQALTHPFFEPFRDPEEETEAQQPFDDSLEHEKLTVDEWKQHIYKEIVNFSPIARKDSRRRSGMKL

[10] = target: c-Jun N-terminal kinase, JNK (Homo sapiens) (UniProt P45983+P53779+P45984); experiment: Percent residual activity, relative to control, of JNK/SAPK1c at 1 uM concentration of inhibitor in presence of 20 uM ATP; assay type: protein assay; in short: as §1
[11] = target: Mitogen-activated protein kinase 10 (Homo sapiens) (UniProt P53779); experiment: Percent residual activity, relative to control, of JNK3 at 1uM concentration of inhibitor in presence of 50uM ATP; in short: as §1
[12] = target: Mitogen-activated protein kinase 1 (Homo sapiens) (UniProt P28482); experiment: Percent residual activity, relative to control, of MAPK2/ERK2 at 1 uM concentration of inhibitor in presence of 50 uM ATP; in short: as §1
Chain of Mitogen-activated protein kinase 1 (Homo sapiens) (P28482 whole entry): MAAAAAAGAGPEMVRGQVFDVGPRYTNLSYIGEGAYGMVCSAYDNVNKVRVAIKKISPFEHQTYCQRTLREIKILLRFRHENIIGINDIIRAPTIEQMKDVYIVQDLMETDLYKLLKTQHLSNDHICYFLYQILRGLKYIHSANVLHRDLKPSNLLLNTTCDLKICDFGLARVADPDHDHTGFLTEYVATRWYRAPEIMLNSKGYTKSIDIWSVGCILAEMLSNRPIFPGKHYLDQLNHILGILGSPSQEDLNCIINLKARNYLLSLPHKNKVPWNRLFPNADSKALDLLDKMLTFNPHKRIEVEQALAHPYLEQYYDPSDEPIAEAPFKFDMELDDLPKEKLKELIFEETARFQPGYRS

[13] = target: Lymphokine-activated killer T-cell-originated protein kinase (Homo sapiens) (UniProt Q96KB5); experiment: Percent residual activity, relative to control, of PBK at 1uM concentration of inhibitor in presence of 50uM ATP; in short: as §1
Chain of Lymphokine-activated killer T-cell-originated protein kinase (Homo sapiens) (Q96KB5 whole entry): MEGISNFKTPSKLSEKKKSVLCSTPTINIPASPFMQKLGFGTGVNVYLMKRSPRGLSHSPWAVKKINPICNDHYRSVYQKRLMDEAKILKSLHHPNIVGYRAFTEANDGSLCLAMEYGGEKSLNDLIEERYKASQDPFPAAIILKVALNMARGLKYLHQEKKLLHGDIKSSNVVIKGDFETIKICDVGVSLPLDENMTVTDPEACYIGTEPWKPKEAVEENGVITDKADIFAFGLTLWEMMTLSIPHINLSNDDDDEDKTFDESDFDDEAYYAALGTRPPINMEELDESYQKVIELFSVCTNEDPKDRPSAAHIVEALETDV

[14] = target: Serine/threonine-protein kinase Sgk1 (Homo sapiens) (UniProt O00141); experiment: Percent residual activity, relative to control, of SGK at 1 uM concentration of inhibitor in presence of 20 uM ATP; in short: as §1
Chain of Serine/threonine-protein kinase Sgk1 (Homo sapiens) (O00141 whole entry): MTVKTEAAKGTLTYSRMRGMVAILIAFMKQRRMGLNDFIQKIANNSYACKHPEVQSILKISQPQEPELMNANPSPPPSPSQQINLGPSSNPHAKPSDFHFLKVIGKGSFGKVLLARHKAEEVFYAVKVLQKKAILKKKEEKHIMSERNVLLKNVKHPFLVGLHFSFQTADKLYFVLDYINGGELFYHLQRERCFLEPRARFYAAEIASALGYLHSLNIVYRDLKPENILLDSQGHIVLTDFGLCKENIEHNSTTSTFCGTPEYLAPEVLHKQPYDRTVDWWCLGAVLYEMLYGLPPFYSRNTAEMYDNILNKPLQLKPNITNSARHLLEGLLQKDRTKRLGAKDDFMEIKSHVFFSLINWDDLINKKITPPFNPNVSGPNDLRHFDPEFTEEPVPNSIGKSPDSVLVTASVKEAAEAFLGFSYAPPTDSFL

[15] = target: Serine/threonine-protein kinase Nek7 (Homo sapiens) (UniProt Q8TDX7); experiment: Percent residual activity, relative to control, of NEK7 at 1 uM concentration of inhibitor in presence of 20 uM ATP; in short: as §1
Chain of Serine/threonine-protein kinase Nek7 (Homo sapiens) (Q8TDX7 whole entry, looked up): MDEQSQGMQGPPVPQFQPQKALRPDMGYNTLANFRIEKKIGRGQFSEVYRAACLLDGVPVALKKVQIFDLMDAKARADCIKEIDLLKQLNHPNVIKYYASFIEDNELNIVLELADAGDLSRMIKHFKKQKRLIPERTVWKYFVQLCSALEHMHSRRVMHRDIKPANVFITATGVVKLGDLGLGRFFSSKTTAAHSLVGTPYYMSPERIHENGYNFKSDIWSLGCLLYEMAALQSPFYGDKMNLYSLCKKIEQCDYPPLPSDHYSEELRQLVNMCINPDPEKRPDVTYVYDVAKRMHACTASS

[16] = target: Cyclin-dependent kinase 2/cyclin A (Homo sapiens) (UniProt P24941+P20248+P78396); experiment: Percent residual activity, relative to control, of CDK2 (with cyclin A) at 1 uM concentration of inhibitor in presence of 20 uM ATP; assay type: protein-complex assay; in short: as §1
[17] = target: Serine/threonine-protein kinase 3 (Homo sapiens) (UniProt Q13188); experiment: Percent residual activity, relative to control, of MST2 at 1 uM concentration of inhibitor in presence of 20 uM ATP; in short: as §1
Chain of Serine/threonine-protein kinase 3 (Homo sapiens) (Q13188 whole entry): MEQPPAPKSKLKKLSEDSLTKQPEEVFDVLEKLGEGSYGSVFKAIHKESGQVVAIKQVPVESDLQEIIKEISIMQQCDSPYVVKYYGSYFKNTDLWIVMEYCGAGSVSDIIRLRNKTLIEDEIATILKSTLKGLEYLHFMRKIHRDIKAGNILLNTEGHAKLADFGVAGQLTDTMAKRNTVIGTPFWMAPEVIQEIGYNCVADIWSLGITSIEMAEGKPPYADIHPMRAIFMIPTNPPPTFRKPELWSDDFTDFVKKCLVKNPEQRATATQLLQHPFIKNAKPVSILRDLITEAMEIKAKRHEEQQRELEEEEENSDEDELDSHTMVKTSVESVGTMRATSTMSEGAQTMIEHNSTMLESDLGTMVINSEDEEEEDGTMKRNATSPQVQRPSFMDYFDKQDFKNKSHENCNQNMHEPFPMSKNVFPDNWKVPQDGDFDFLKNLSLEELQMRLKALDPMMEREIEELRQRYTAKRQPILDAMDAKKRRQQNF

[18] = target: Proto-oncogene tyrosine-protein kinase Src (Homo sapiens) (UniProt P12931); experiment: Percent residual activity, relative to control, of Src at 1 uM concentration of inhibitor in presence of 50 uM ATP
Chain of Proto-oncogene tyrosine-protein kinase Src (Homo sapiens) (P12931 2-536 limits assumed): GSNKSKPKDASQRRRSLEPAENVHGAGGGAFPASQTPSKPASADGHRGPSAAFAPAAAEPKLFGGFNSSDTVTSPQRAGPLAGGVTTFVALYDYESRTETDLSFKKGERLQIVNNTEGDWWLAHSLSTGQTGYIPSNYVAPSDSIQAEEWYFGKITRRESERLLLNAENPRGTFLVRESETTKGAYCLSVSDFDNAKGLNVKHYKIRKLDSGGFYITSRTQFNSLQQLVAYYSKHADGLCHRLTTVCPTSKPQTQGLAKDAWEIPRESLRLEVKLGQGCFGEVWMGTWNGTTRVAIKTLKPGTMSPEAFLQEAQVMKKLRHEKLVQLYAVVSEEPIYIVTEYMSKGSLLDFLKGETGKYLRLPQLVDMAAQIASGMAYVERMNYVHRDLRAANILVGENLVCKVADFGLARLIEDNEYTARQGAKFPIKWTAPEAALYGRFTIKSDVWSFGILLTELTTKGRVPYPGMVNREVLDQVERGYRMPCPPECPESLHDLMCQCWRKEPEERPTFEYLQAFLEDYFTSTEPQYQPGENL
In short: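 Methods followed an earlier description. Activity is given as percent residual activity relative to control incubations with the inhibitor omitted. Values are means of duplicate determinations.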

[19] = target: Ribosomal protein S6 kinase alpha-1 (Homo sapiens) (UniProt Q15418); experiment: Percent residual activity, relative to control, of MAPKAP-K1a/Rsk1 at 1 uM concentration of inhibitor in presence of 50 uM ATP; in short: as §1
Chain of Ribosomal protein S6 kinase alpha-1 (Homo sapiens) (Q15418 whole entry): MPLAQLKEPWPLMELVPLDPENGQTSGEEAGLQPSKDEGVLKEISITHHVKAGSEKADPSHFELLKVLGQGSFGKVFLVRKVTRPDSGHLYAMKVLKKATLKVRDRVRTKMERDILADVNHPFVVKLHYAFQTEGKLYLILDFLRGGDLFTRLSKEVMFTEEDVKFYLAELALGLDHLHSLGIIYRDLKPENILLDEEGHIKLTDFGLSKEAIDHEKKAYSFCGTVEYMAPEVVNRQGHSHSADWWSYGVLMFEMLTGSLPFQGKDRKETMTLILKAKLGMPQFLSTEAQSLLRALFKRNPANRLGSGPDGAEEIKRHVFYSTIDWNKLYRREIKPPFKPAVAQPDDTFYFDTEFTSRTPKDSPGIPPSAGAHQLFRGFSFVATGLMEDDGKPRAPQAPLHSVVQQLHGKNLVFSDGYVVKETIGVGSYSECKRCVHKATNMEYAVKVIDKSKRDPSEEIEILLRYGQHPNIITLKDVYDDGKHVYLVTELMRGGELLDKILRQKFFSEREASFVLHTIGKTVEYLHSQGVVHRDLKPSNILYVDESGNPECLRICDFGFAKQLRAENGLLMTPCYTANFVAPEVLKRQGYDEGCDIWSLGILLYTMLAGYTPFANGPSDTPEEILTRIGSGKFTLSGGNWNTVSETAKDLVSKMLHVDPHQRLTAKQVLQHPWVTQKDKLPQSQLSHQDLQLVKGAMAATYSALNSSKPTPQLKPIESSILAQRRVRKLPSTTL

[20] = target: SRSF protein kinase 1 (Homo sapiens) (UniProt Q96SB4); experiment: Percent residual activity, relative to control, of SRPK1 at 1 uM concentration of inhibitor in presence of 50 uM ATP; in short: as §1
[21] = target: Serine/threonine-protein kinase Nek6 (Homo sapiens) (UniProt Q9HC98); experiment: Percent residual activity, relative to control, of NEK6 at 1 uM concentration of inhibitor in presence of 50 uM ATP; in short: as §1
Chain of Serine/threonine-protein kinase Nek6 (Homo sapiens) (Q9HC98 whole entry): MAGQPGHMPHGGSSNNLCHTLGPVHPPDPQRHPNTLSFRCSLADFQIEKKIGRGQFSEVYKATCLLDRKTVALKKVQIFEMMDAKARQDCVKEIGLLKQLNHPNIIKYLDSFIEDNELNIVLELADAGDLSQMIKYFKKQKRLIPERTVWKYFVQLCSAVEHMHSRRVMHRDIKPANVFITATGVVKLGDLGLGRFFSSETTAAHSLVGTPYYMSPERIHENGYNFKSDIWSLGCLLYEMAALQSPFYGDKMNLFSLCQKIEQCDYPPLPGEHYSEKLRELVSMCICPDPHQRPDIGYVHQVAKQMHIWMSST

[22] = target: AMP-activated protein kinase, AMPK (Homo sapiens) (UniProt P54646+O43741+P54619+Q9UGJ0+Q9Y478+Q13131+Q9UGI9); experiment: Percent residual activity, relative to control, of AMPK at 1 uM concentration of inhibitor in presence of 50 uM ATP; assay type: protein-complex assay; in short: as §1
Homo sapiens [23] = organism: Homo sapiens; experiment: Percent residual activity, relative to control, of MAPKAP-K1b/Rsk2 at 1 uM concentration of inhibitor in presence of 50 uM ATP; in short: as §1
[24] = target: MAP kinase-activated protein kinase 3 (Homo sapiens) (UniProt Q16644); experiment: Percent residual activity, relative to control, of MAPKAP-K3 at 1 uM concentration of inhibitor in presence of 20 uM ATP; in short: as §1
[25] = target: Protein kinase C alpha type (Homo sapiens) (UniProt P17252); experiment: Percent residual activity, relative to control, of PKC alpha at 1uM concentration of inhibitor in presence of 20uM ATP; in short: as §1

N=C(N)NCCC[C@@H](NC(=O)[C@@H](CCCNC(=N)N)NC(=O)[C@@H](CCCNC(=N)N)NC(=O)[C@@H](CCCNC(=N)N)NC(=O)[C@@H](CCCNC(=N)N)NC(=O)[C@@H](CCCNC(=N)N)NC(=O)CCCCCNC(=O)[C@H]1O[C@@H](n2cnc3c(N)ncnc32)[C@H](O)[C@@H]1O)C(N)=O
Activity [1]: 3%
Activity [2]: 16%
Activity [3]: 54%
Activity [4]: 89%
Activity [5]: 82%
Activity [6]: 72%
Activity (Homo sapiens [7]): 15%
Activity [8]: 79%
Activity [9]: 107%
Activity [10]: 70%
Activity [11]: 91%
Activity [12]: 100%
Activity [13]: 88%
Activity [14]: 16%
Activity [15]: 58%
Activity [16]: 88%
Activity [17]: 77%
Activity [18]: 84%
Activity [19]: 28%
Activity [20]: 100%
Activity [21]: 94%
Activity [22]: 48%
Activity (Homo sapiens [23]): 12%
Activity [24]: 67%
Activity [25]: 31%
